Assay results taken from ChEMBL document CHEMBL1165987, “Cyclic tripeptides from the halotolerant fungus Aspergillus sclerotiorum PT06-1” (2010).
Values after ≈ are worked out from the molar mass of the structure shown. Active and inactive are the calls of the source. No cut-off for these calls is given here.

How the values were obtained:
[1] = tested on: Candida albicans; assay: Antimicrobial activity against Candida albicans after 24 hrs by agar dilution method; format: functional
Procedure, shortened: (§1)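 Each organism was tested separately by agar dilution. The MIC was recorded as the read-out and given in µM.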

[2] = tested on: HL-60; assay: Cytotoxicity against human HL60 cells after 72 hrs by MTT assay; format: functional, cell-based
[3] = tested on: A549; assay: Cytotoxicity against human A549 cells after 24 hrs by SRB method; format: functional, cell-based
[4] = tested on: Escherichia coli; assay: Antimicrobial activity against Escherichia coli after 24 hrs by agar dilution method; format: functional, organism-based; procedure, shortened: as §1
[5] = tested on: Staphylococcus aureus; assay: Antimicrobial activity against Staphylococcus aureus after 24 hrs by agar dilution method; format: functional, organism-based; procedure, shortened: as §1

| SMILES | MIC [1] | inhibition [2] | inhibition [3] | MIC [4] | MIC [5] |
| --- | --- | --- | --- | --- | --- |
| C/C=C/C=C/C=C/C(=O)N[C@H]1CCCNC(=O)[C@H](C)NC(=O)[C@H](C(C)C)N(C)C1=O | 30 µM (≈ 12.6 µg/mL) | inactive | inactive | inactive | inactive |
| C/C=C/C=C/C=C/C(=O)N[C@H]1CCCNC(=O)[C@H](C)N(C)C(=O)[C@H](C(C)C)NC1=O [SCLEROTIOTIDE A] | 7.5 µM (≈ 3.14 µg/mL) | inactive | inactive | inactive | inactive |
| C/C=C/C=C/C(=O)N[C@H]1CCCNC(=O)[C@H](C)N(C)C(=O)[C@H](C(C)C)N(C)C1=O [SCLEROTIOTIDE B] | 3.8 µM (≈ 1.54 µg/mL) | inactive | inactive | inactive | inactive |
| CC(C)[C@H]1C(=O)N(C)[C@@H](C)C(=O)NCCC[C@H](NC(=O)/C=C/C=C/C=O)C(=O)N1C [SCLEROTIOTIDE F] | 30 µM (≈ 12.6 µg/mL) | inactive | inactive | inactive | inactive |
| CC(C)[C@H]1C(=O)N(C)[C@@H](C)C(=O)NCCC[C@H](NC(=O)/C=C/C=C/[C@@H](O)[C@@H](C)O)C(=O)N1C [SCLEROTIOTIDE I] | 6.7 µM (≈ 3.13 µg/mL) | inactive | inactive | inactive | inactive |
